“Also recorded” adds a separate entry of the source. Numbered stars: 1 amine (or outer) side, 2 acyl side, 3 side chain; on linkers, the order of the positions; unused ones are H or OH. Bridge positions count the residues as written; N and C are the ends. Square brackets hold non-standard residues; d marks the D form. Peptide text beside a SMILES is read from it. I, II: the chains in the order shown. Actinocin(9to1) = Cc1c2oc3c(C)ccc(C(=O)[*:1])c3nc-2c(C(=O)[*:2])c(N)c1=O; NMeV = CN[C@H](C(=O)O)C(C)C; Sar = CNCC(=O)O
Legend:
[1] = tested on: RNA synthesis in HeLa cells; assay: RNA synthesis; assay type: cell-based; settings: [3H]uridine 2 h
Procedure, shortened: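 HeLa cells exposed to a range of test compound concentrations with [3H]uridine for 2 h. TCA-precipitated material on PVDF membrane quantified by scintillation counting. Actinomycin D and cycloheximide served as controls.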

[2] = tested on: protein synthesis in HeLa cells; assay: De novo protein synthesis by [35S]cysteine/methionine metabolic labeling; assay type: cell-based; settings: for Effect on protein synthesis (translation): metabolic labeling 2 h
Procedure, shortened: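 HeLa cells were given varying concentrations of test compound with [35S]cysteine/methionine for 2 h. TCA-precipitated proteins were collected on PVDF membrane and scintillation counted. Cycloheximide served as translation-inhibitor control and actinomycin D as transcription-inhibitor control. Runs were in triplicate, with s.d. shown.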

[3] = target: peptide bond formation on ribosomes (Oryctolagus cuniculus, UniProt G1SNY0+G1T040); assay: Peptidyl transfer; assay type: biochemical, rabbit; settings: LTM even at millimolar concentrations
[4] = tested on: HeLa, MDA-MB231 and Jurkat T cells; assay: Cell proliferation screen by [3H]-thymidine incorporation; assay type: cell-based; settings: 2.5 µM, 24 h
Procedure, shortened: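 Each of the three cell lines was exposed to test compound at 2.5 µM for 24 h. [3H]-thymidine was then applied to monitor cellular DNA synthesis as the proliferation read-out.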

MDA MB 231 tumors = assay: Mouse xenograft model; assay type: in vivo, female nude mice; settings: 0.6 mg/kg every day for one month, intraperitoneal
Procedure, shortened: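 Two million MDA MB 231 cells were injected subcutaneously into female nude mice. Once tumours were palpable, mice received 0.6 mg/kg test compound or solvent alone daily for one month.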

HEK 293T cells = assay: Polysome profiles in cells; assay type: cell-based; settings: 30 min
[5] = target: ribosomes, eEF1A and eEF2 (Oryctolagus cuniculus, UniProt G1SNY0+G1T040); assay: Polyphenylalanine synthesis on a poly; assay type: biochemical, rabbit; settings: 200 µM
[6] = tested on: cap-dependent and EMCV, HCV, CrPV IRES-mediated translation; assay: IRES dual luciferase reporter assay in rabbit reticulocyte lysate; assay type: biochemical; settings: HCV and CrPV IRES reporters
[7] = target: ribosome on rabbit β-globin mRNA (Oryctolagus cuniculus, UniProt G1SNY0+G1T040); assay: Toeprinting on rabbit β-globin mRNA in rabbit reticulocyte lysate; assay type: biochemical; settings: CHX 10 mM; LTM at 1/10,000th of the CHX concentration
Candida = settings: cited from earlier work
breast cancer cell lines = assay: Proliferation of breast cancer cell lines by [3H]thymidine incorporation; assay type: cell-based; settings: array of breast cancer cell lines, 24 h
[8] = target: eEF1A-mediated binding of aminoacyl-tRNA to ribosomes (Oryctolagus cuniculus, UniProt G1SNY0+G1T040); assay: eEF1A-dependent aminoacyl-tRNA binding; assay type: biochemical, rabbit; settings: 200 µM compound
Procedure, shortened: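 89 pmol ribosomes in 20 mM HEPES pH 7.4, 100 mM KCl, 10 mM MgCl2, 1 mM DTT were mixed with 200 ng poly(U), 2.2 µg eEF1A, 150 µM GDPNP and 200 µM compound before 10 pmol [14C]Phe-tRNAPhe was added. After 10 min at 37 °C, samples were diluted, filtered through nitrocellulose, rinsed and scintillation counted (1 pmol = 1100 dpm).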

P388 lymphoma = settings: cited from earlier work
[9] = tested on: rabbit reticulocyte lysate with rabbit β-globin RNA; assay: Polysome profiles in vitro; assay type: biochemical; settings: cell free system, 15 min
MCF10A = assay: Proliferation of non-tumorigenic breast cell line by [3H]thymidine incorporation; assay type: cell-based; settings: 24 h
[10] = target: pre-assembled initiation complexes (Saccharomyces cerevisiae, UniProt P02406+P0CX27); assay: Reconstituted translation elongation, tripeptide; assay type: biochemical; settings: 200 µM
pre-assembled initiation complexes, sequence (P02406 2-149 limits assumed): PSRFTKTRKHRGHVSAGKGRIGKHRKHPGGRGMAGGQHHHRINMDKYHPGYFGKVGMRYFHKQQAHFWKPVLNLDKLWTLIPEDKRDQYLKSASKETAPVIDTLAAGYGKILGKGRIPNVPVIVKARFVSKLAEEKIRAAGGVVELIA
pre-assembled initiation complexes, sequence (P0CX27 2-106 limits assumed): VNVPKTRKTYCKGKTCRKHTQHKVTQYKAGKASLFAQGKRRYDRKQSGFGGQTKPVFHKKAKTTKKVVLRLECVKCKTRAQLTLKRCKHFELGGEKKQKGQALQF

[11] = target: eEF2-mediated translocation (Oryctolagus cuniculus, UniProt G1SNY0+G1T040); assay: eEF2-dependent translocation; assay type: biochemical, rabbit; settings: 200 µM compound
translation in vitro = assay: In vitro translation; assay type: biochemical
translation = settings: cited from earlier work
[12] = target: binding of deacylated tRNA to the E-site of ribosomes (Oryctolagus cuniculus, UniProt G1SNY0+G1T040); assay: Deacylated tRNA binding to ribosomes; parameters: species or system rabbit
Procedure, shortened: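 Deacylated tRNA was 3′-end labelled with [32P] and diluted to 80,000 cpm/pmol. Inhibitor was at graded concentrations; 4 µM unlabelled deacylated tRNA was the control. Samples were diluted with 1 ml buffer, filtered through nitrocellulose, washed 5× and scintillation counted.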

With `Cc1c2oc3c(C)ccc(C(=O)N[C@@H]4C(=O)N[C@H](C(C)C)C(=O)N5CCC[C@H]5C(=O)N(C)CC(=O)N(C)[C@@H](C(C)C)C(=O)O[C@@H]4C)c3nc-2c(C(=O)N[C@@H]2C(=O)N[C@H](C(C)C)C(=O)N3CCC[C@H]3C(=O)N(C)CC(=O)N(C)[C@@H](C(C)C)C(=O)O[C@@H]2C)c(N)c1=O` [Actinomycin D, reference compound] (I: T[dV]P[Sar][NMeV] / II: T[dV]P[Sar][NMeV]; ester I:1-I:C, II:1-II:C; linker I:N-II:N via Actinocin(9to1)) the Effect on transcription [1] was “concomitantly blocked transcription and translation” and the “Effect on protein synthesis (translation)” value (“Effect on protein synthesis” below) [2] was “concomitantly blocked transcription and translation”.
For `CSC[S@+]([O-])C[C@H](CO)NC(=O)/C=C/c1c(C)[nH]c(=O)[nH]c1=O` [Sparsomycin, reference compound], the “Effect on peptide bond formation (methionyl-puromycin)” value [3] was “prevented methyionyl-puromycin synthesis”.
In the case of `CO[C@@H](/C=C/CC/C=C/C(=O)O)[C@@H](O)[C@H](C)[C@@H](O)/C(C)=C/[C@H](C)C(=O)CCCC1CC(=O)NC(=O)C1` [Dorrigocin B], the “Effect on protein synthesis” value [2] is reported as “no inhibitory effect; also recorded: abolished any inhibitory activity” and the “Inhibition of cell proliferation ([3H]-thymidine incorporation)” value (from here on “Inhibition of cell proliferation”) [4] is reported as “neither compound affected cell proliferation”.
In the case of `C/C(=C\[C@H](C)C(=O)C[C@H](O)CC1CC(=O)NC(=O)C1)[C@@H]1OC(=O)CCCC/C=C/C=C\[C@@H]1C` [compound 7, 2H Lactimidomycin], the “Inhibition of cell proliferation” value [4] is reported as “highly active”.
With `C/C(=C\[C@H](C)C(=O)C[C@H](O)CC1CC(=O)NC(=O)C1)[C@@H]1OC(=O)/C=C/CC/C=C/C=C\[C@@H]1C` [LTM, lactimidomycin] the “Effect on tumor growth in vivo” value (MDA MB 231 tumors) was “appreciable effect on tumor growth”, the “Effect on polysome profile in cells” value (HEK 293T cells) was “large increase in 80S ribosomes accompanied by depletion of polysomes” and the “Effect on polyphenylalanine synthesis” value [5] was “inhibited polyphenylalanine synthesis”. The “Effect on cap-dependent and IRES-mediated translation” value [6] was “inhibited translation from all three constructs to a similar degree”, the Effect on transcription [1] was “without a significant impact on transcription” and the “Toeprint titration, ribosome arrest” value [7] was “arrested the ribosome on the start codon”. The “Sensitivity of Candida” value (Candida) was “resistant”, the “Potency as inhibitor of translation relative to CHX” value [2] was “about 10 fold” and the “Effect on protein synthesis” value [2] was “exclusively inhibited protein synthesis”. The “IC50 concentrations, cell growth” value (breast cancer cell lines) was “low nanomolar range”, the “Effect on eEF1A-mediated binding of aminoacyl-tRNA” value [8] was “not inhibited” and the “Survival of mice with P388 lymphoma” value (P388 lymphoma) was “extended the survival”. For the same molecule, the “Effect on polysome profile in vitro” value [9] was “causing accumulation of 80S ribosomes”, the “Inhibition of growth of non-tumorigenic cells” value (MCF10A) was “higher doses were necessary” and the “Effect on peptide bond formation (methionyl-puromycin)” value [3] was “did not affect peptide bond formation”. For the same molecule, the “Effect on tripeptide formation” value [10] was “greatly slowed down tripeptide formation”, the “Effect on eEF2-mediated translocation (phenylalanyl puromycin formation)” value [11] was “inhibited phenylalanyl puromycin formation” and the “Inhibition of cell proliferation” value [4] was “most potent inhibitor of cell proliferation; also recorded: highly active”.
For `CCOC(=O)CO[C@@H](CC(=O)[C@@H](C)/C=C(\C)[C@@H]1OC(=O)/C=C/CC/C=C/C=C\[C@@H]1C)CC1CC(=O)NC(=O)C1` [compound 36, Ethylacetyl-Lactimidomycin], the “Effect of modification on translation inhibitory activity of LTM” value (translation in vitro) was “did not significantly decrease the activity”.
In the case of `C=C/C(C)=C/[C@H](C)C(=O)C[C@H](O)CC1CC(=O)NC(=O)C1` [Streptimidone], the Inhibition of translation (translation) is listed as “inhibits translation”.
For `CO[C@H]1/C=C/CC/C=C/C(=O)O[C@H]([C@H](C)C(=O)CCCC2CC(=O)NC(=O)C2)/C(C)=C\[C@@H](C)[C@@H]1O` [Migrastatin, migrastatin], the “Effect on protein synthesis” value [2] was “no inhibitory effect” and the “Inhibition of cell proliferation” value [4] was “neither compound affected cell proliferation”.
For `C[C@@H]1C[C@@H]([C@H](O)CC2CC(=O)NC(=O)C2)C(=O)[C@@H](C)C1` [CHX, cycloheximide, reference compound], the “Effect on polysome profile in cells” value (HEK 293T cells) was “little difference between CHX and solvent control”, the “Concentration causing a detectable decrease in the amount of bound tRNA” value [12] was 10 mM and the Effect on transcription [1] was “only affected transcription at very high doses”. For the same molecule, the “Toeprint titration, ribosome arrest” value [7] was “about half the ribosomal population to stop at the very first codon”, the “Effect on protein synthesis” value [2] was “strongly inhibited translation” and the “Effect on eEF1A-mediated binding of aminoacyl-tRNA” value [8] was “not inhibited”. The “Effect on polysome profile in vitro” value [9] was “causing accumulation of 80S ribosomes”, the “Effect on tripeptide formation” value [10] was “similar, albeit less pronounced effect” and the “Effect on eEF2-mediated translocation (phenylalanyl puromycin formation)” value [11] was “inhibited phenylalanyl puromycin formation”.
In the case of `CC(/C=C/C(C)=C/[C@@H]1Cc2nc(cs2)[C@@H](C)C[C@@H](N)CC(=O)O[C@@H](C)C/C(C)=C/C=C\C(=O)O1)=C\CN(C)C` [PatA, Pateamine A, reference compound], the “Effect on cap-dependent and IRES-mediated translation” value [6] is reported as “allowed translation off the HCV IRES”.
For `CO[C@H]1/C=C/CC/C=C/C(=O)O[C@@H](/C(C)=C/[C@H](C)C(=O)CCCC2CC(=O)NC(=O)C2)[C@@H](C)[C@@H]1O` [Isomigrastatin, isomigrastatin], the Effect on transcription [1] was “without a significant impact on transcription”, the “Effect on protein synthesis” value [2] was “exclusively inhibited protein synthesis” and the “Inhibition of cell proliferation” value [4] was “highly active”.
In the case of `CO[C@H]1/C=C/CC/C=C/C(=O)O[C@@H](/C(C)=C/[C@H](C)C(=O)/C=C/CC2CC(=O)NC(=O)C2)[C@@H](C)[C@@H]1O` [compound 8, Didehydro Isomigrastatin], the “Inhibition of cell proliferation” value [4] is reported as “highly active”.

From publication PMC2831214 (Nature chemical biology, 2010)
